Experimental findings from ChEMBL document CHEMBL1926621, “New potent 5-HT(2A) receptor ligands containing an N'-cyanopicolinamidine nucleus: Synthesis and in vitro pharmacological evaluation” (Eur J Med Chem, 2012) are described below.

The target in assay [1] is T1, Adrenergic receptor alpha-1 (Rattus norvegicus, UniProt P15823+P23944+P43140).
T1 sequence (P15823 whole entry): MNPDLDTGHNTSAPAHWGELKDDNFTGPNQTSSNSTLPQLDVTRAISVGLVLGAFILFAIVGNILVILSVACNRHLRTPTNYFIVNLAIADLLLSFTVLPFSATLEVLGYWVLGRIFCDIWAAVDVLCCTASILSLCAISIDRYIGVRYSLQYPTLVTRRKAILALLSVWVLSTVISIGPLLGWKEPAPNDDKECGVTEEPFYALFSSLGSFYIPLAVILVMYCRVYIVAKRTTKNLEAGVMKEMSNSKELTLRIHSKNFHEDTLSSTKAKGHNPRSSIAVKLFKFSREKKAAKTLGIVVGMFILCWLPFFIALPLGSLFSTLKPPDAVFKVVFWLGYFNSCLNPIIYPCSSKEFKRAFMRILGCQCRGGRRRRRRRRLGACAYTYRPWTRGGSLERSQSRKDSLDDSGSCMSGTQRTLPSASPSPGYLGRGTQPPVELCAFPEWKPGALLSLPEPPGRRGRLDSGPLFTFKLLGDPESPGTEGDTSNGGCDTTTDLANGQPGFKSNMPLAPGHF
T1 sequence (P23944 whole entry): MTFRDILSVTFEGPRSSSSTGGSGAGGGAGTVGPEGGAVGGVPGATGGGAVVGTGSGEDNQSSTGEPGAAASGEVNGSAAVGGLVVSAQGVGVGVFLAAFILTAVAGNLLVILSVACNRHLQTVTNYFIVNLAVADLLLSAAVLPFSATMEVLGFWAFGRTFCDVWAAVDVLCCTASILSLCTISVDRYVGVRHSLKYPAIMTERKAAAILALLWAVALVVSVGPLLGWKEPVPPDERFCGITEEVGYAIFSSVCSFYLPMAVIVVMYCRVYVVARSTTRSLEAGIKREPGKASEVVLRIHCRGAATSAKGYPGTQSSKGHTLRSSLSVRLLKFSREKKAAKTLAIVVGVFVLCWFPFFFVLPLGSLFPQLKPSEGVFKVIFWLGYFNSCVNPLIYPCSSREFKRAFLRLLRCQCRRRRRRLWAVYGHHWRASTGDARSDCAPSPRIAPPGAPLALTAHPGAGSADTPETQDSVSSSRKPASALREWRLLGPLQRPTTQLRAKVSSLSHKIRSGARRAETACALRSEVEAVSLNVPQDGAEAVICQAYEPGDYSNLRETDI
T1 sequence (P43140 whole entry): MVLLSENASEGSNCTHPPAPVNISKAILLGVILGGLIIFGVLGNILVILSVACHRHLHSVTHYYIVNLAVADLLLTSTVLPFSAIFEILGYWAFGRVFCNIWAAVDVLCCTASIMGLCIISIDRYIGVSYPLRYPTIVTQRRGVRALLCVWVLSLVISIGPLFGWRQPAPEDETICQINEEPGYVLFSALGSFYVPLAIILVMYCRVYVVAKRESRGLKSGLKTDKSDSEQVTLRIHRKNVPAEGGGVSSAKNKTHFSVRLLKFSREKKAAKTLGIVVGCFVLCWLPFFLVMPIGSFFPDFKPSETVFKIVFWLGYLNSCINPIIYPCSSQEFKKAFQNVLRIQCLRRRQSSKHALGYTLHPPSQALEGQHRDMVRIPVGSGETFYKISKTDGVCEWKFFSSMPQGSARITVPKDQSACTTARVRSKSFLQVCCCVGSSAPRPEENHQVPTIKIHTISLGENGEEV
As to the kind of experiment: Displacement of [3H]prazosin from rat brain cortex adrenergic alpha1 receptor after 30 mins by liquid scintillation counting. In a few lines: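 Brain cortex homogenized in 50 mM Tris-HCl pH 7.2, spun twice at 50,000 g, resuspended in Tris-HCl pH 7.4. 0.4 nM [3H]prazosin final, 10 mg fresh tissue, 30 min at 25 °C. Nonspecific binding with phentolamine. GF/B filtration. Ki by Cheng-Prusoff from six-point triplicate curves.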
A general note: In a radioligand displacement assay an active substance lowers the binding of a labelled ligand.

For assay [2], the target named is 5-hydroxytryptamine receptor 2A (Rattus norvegicus) (UniProt P14842). Put plainly: Displacement of [3H]ketanserin from Sprague-Dawley rat brain cortex serotonin 5-HT2A receptor at 0.001 uM after 15 mins by liquid scintillation counting.
Chain of 5-hydroxytryptamine receptor 2A (Rattus norvegicus) (P14842 whole entry): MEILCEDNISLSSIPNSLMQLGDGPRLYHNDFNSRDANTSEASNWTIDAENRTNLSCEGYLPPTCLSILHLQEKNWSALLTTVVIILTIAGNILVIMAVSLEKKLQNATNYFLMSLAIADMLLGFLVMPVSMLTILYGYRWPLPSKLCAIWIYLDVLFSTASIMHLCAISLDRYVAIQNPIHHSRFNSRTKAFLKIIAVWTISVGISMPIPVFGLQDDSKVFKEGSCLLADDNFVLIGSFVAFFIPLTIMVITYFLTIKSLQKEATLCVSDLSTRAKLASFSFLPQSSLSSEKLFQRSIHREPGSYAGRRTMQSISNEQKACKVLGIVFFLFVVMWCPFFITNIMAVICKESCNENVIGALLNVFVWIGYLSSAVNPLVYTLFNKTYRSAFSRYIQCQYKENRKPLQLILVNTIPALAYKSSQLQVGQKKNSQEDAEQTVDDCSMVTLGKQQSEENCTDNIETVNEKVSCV

As a reminder, the Ki is the dissociation constant of the complex between target and ligand, obtained from inhibition or displacement. Low readings indicate higher affinity, high ones lower affinity. One may read the inhibition as how much of the control response was suppressed. Higher therefore signals a response far below the control.

On to `COc1ccccc1N1CCN(CCCN/C(=N\C#N)c2ccccn2)CC1`, for which the Ki in assay [1] is 105 nM. In assay [2], this molecule returned an inhibition of 95.1%.
With `N#C/N=C(\NCCCN1CCN(c2ccccn2)CC1)c1ccccn1`, the Ki in assay [1] came to 130 nM.
In turn, `N#C/N=C(\NCCCN1CCN(c2ncccn2)CC1)c1ccccn1` gave a Ki in assay [1] of over 10000 nM. This molecule also registered an inhibition in assay [2] of 70.4%.
For `N#C/N=C(\NCCCN1CCN(c2cccc(C(F)(F)F)c2)CC1)c1ccccn1`, in that order: 770 nM and 85.9%.
As for `Cc1cccc(N2CCN(CCCN/C(=N\C#N)c3ccccn3)CC2)c1C`, the Ki in assay [1] is 729 nM. In other words, the sub-micromolar range.
On the same count and under the same terms, the same measure for `CCOc1ccccc1N1CCN(CCCN/C(=N\C#N)c2ccccn2)CC1`: 152 nM.
